ChEMBL document CHEMBL1124794, “Synthesis, chemistry, and antineoplastic activity of alpha-halopyridinium salts: potential pyridone prodrugs of acylated vinylogous carbinolamine tumor inhibitors” (J Med Chem, 1990)

What was measured:
MX1 [1] = experiment: In vivo activity against murine MX-1 tumor system at the dose of 37.5 mg/kg, activity expressed as %T/C.; type: functional, Mus musculus
P388 = experiment: In vivo activity against P388 Lymphocytic Leukemia in CD2F1 mice at the dose of mg/kg, activity expressed as KE; type: functional, Mus musculus
L1210 [2] = experiment: In vivo activity against murine L1210 tumor system at the dose of 25 mg/kg, activity expressed as %T/C.; type: functional, Mus musculus
In short: (§1)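 L1210 lymphocytic leukemia: ascitic fluid with ca. 10^6 cells injected ip into CD2F1 mice. Dosing started 24 h after inoculation and was repeated daily for five doses in total, from solutions or suspensions made fresh each day. Toxicity day survivors were scored on day 5. Body weight difference is day 5 minus day 1. %T/C is based on median survival time versus controls.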

MX1 [3] = experiment: In vivo activity against murine MX-1 tumor system at the dose of 75 mg/kg, activity expressed as %T/C.; type: functional, Mus musculus
[4] = Effect of phosphate buffer on the hydrolysis of alpha Fluoropyridinium Moity at the concentration of 0.05M, pH 6.5, 25 degree C; type: ADME
In short: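 α-Fluoropyridinium hydrolysis to pyridone in phosphate buffer at 0.02, 0.05 or 0.10 M, pH 6.5 or 8.0, ionic strength […] °C. Pyridinium UV absorbance maximum followed with time to give pseudo-first-order kobs and half-life.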

[5] = Effect of pH on the hydrolysis of pyridinium Moity in 0.05 M buffer concentration at the pH 7.4; type: ADME
In short: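 Pyridinium salt in 0.05 M phosphate buffer, pH 6.0–8.0 (set by pH meter), ionic strength 0.25 M, 25 °C. Decrease in the pyridinium UV absorbance maximum followed over time to give pseudo-first-order kobs and half-life.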

[6] = Half life at the concentration of 0.05 M.
[7] = Effect of phosphate buffer on carbamate hydrolysis in acetonitrile-water at the concentration of 0.01 M on pH 3.0, 25 degree C.; type: ADME; details: in the assay text read “citrate buffer” for “phosphate buffer”
In short: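 Bis-carbamate in acetonitrile–water (1:1), 25 ± 0.1 °C. Citrate buffer at pH 3.0 or phosphate buffer at pH 7.4, at 0.01, 0.025 or 0.05 M, ionic strength 0.136 (KCl). Kinetics followed by HPLC as the decrease in bis-carbamate peak area. The regression slope of ln(area0/areat) vs time gave pseudo-first-order kobs. Duplicates averaged.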

[8] = Half life at the pH 4.0; type: ADME; details: buffer
In short: (§2)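 Bis-carbamate in acetonitrile–water (1:1; buffer added to a 0.5 mg/mL acetonitrile solution), 0.05 M buffer, ionic strength 0.136 (KCl), 25 ± 0.1 °C. Buffers: phosphate pH 2.0; citrate pH 3.0–3.5; succinate pH 4.0; acetate pH 5.0; phosphate pH 6.0–8.0; borate pH 9.0; carbonate pH 10.0. HPLC bis-carbamate peak-area loss, ln(area0/areat) vs time slope = kobs. Duplicates averaged.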

[9] = In vivo activity against murine M5076 tumor system at the dose of 21.6 mg/kg, activity expressed as TDS; 10/10; type: functional, Mus musculus
In short: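 M5076: ascitic fluid with ca. 10^6 cells inoculated ip into CD2F1 mice. Dosing started 24 h after inoculation and was then given every 4 days for four doses in total, from solutions or suspensions made fresh each day. Toxicity day survivors were scored on day 5. Body weight difference is day 14 minus day 1. %T/C is based on median survival time versus controls.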

[10] = Effect of pH on carbamate hydrolysis in 0.05 M buffer concentration at the pH 5.0, 25 degree C.; type: ADME; in short: as §2
L1210 [11] = experiment: In vivo activity against murine L1210 tumor system at the dose of 166.7 mg/kg, activity expressed as TDS; 5/6; type: functional, Mus musculus; in short: as §1
L1210 [12] = experiment: In vivo activity against murine L1210 tumor system at the dose of 36 mg/kg, activity expressed as body weight difference; T-C; type: functional, Mus musculus; in short: as §1

K obs [4] [min⁻¹]	K obs [5] [min⁻¹]	T1/2 [6] [min]	K obs [7] [min⁻¹]	half-life [8] [min]	K obs [10] [min⁻¹]	SMILES	T/C (MX1 [1]) [%]	KE (P388)	T/C (L1210 [2]) [%]	T/C (MX1 [3]) [%]	TDS [9]	TDS (L1210 [11])	BWD (L1210 [12]) [g]
0.0072	0.0337	96.2				CC(C)NC(=O)OCc1c(COC(=O)NC(C)C)c(-c2cc[n+](C)c(F)c2)n2c1CCC2.[I-]	69	1.25	118	34			
			0.0349	46.7	0.0139	CC(C)NC(=O)OCc1c(COC(=O)NC(C)C)c(-c2ccn(C)c(=O)c2)n2c1CCC2					10	5	-0.3
